ChEMBL document CHEMBL4145483, “Quinoxaline derivatives as new inhibitors of coxsackievirus B5” (Eur J Med Chem, 2018)
In brackets after ≈: the same amount, converted by molar mass. Activity calls are given as the source filed them. The rule behind the calls is not given here.

Tests used:
[1] = system: Bovine viral diarrhea virus 1; assay: Antiviral activity against BVDV NADL ATCC VR-534 infected in MDBK cells assessed as protection against virus-induced cytopathic effect after 3 to 4 days by MTT assay; assay type: functional, organism-based, Bovine viral diarrhea virus 1-NADL; conditions: Bovine viral diarrhea virus isolates and strains, ATCC VR-534, MDBK
Method in brief: (§1)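 Cytopathic-effect protection assay. MDBK (BVDV) or BHK (Reo-1) cells are infected in the presence of serial compound dilutions. After 3 or 4 days at 37 °C, viability is read by MTT. EC50 is the concentration giving 50% protection from virus-induced cytopathogenicity, derived by linear regression.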

Yellow fever virus = assay: Antiviral activity against Yellow fever virus 17D infected in golden hamster BHK21 cells assessed as protection against virus-induced cytopathic effect after 3 to 4 days by MTT assay; assay type: functional, organism-based; conditions: BHK-21
[2] = Cytotoxicity against MDBK cells assessed as reduction in cell viability after 48 to 96 hrs by MTT assay; assay type: cell-based, Bos taurus; conditions: cattle
Method in brief: (§2)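 Cells are grown in medium with serum: MT-4 at 4×10^5 cells/ml in RPMI-1640 with 10% FBS; MDBK at 6×10^5 in MEM-E with 10% horse serum; BHK at 1×10^6 in MEM-E with 10% FBS; Vero-76 at 4×10^5 in D-MEM with 10% FBS. Serial dilutions are added at 37 °C, 5% CO2, and viability is read by MTT after 48–96 h. CC50 comes from linear regression. For MDBK, selectivity index is CC50/BVDV EC50.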

[3] = Cytotoxicity against golden hamster BHK21 cells assessed as reduction in cell viability after 48 to 96 hrs by MTT assay; assay type: cell-based, Mesocricetus auratus, BHK-21; method in brief: as §2
[4] = system: Mammalian orthoreovirus 1; assay: Antiviral activity against Reovirus 1 3651 ATCC VR-214 infected in golden hamster BHK21 cells assessed as protection against virus-induced cytopathic effect after 3 to 4 days by MTT assay; assay type: functional, organism-based; conditions: Mammalian orthoreovirus 1, 3651 ATCC VR-214, BHK-21; method in brief: as §1
[5] = system: Vesicular stomatitis Indiana virus; assay: Antiviral activity against Vesicular stomatitis virus Indiana ATCC VR 1540 infected in African green monkey Vero 76 cells after 3 days by plaque reduction assay; assay type: functional, organism-based; conditions: ATCC VR 1540, Vero 76, 72 h
[6] = system: Human poliovirus 1 strain Sabin; assay: Antiviral activity against Poliovirus 1 Sabin ATCC VR 1562 infected in African green monkey Vero 76 cells after 2 days by plaque reduction assay; assay type: functional, organism-based; conditions: Enterovirus C, ATCC VR 1562, Vero 76, 48 h
[7] = system: Human immunodeficiency virus 1; assay: Antiviral activity against HIV1 3B infected in human MT4 cells assessed as protection against virus-induced cytopathic effect after 3 to 4 days by MTT assay; assay type: functional, organism-based; conditions: Human immunodeficiency virus 1, 3B
Method in brief: (§3)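 MT-4 cells in exponential growth are acutely infected with HIV-1 at m.o.i. 0.01 and exposed to serial compound dilutions. Viability is read by MTT after 3–4 days at 37 °C. EC50 is the concentration giving 50% protection from virus-induced cytopathogenicity, and CC50 is taken from mock-infected MT-4 cells. Both are fitted by linear regression, and the selectivity index is CC50/EC50.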

Human alphaherpesvirus 1 = assay: Antiviral activity against HSV1 KOS ATCC VR 1493 infected in African green monkey Vero 76 cells after 3 days by plaque reduction assay; assay type: functional, organism-based; conditions: Human alphaherpesvirus 1, KOS ATCC VR1493, Vero 76, 72 h
Method in brief: (§4)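 Plaque reduction in Vero-76 monolayers, with cytotoxicity measured in parallel on the same plate. EC50 is the concentration reducing plaque number by 50%, derived by linear regression. CC50 is the concentration reducing viability of mock-infected Vero-76 cells by 50%, by MTT. Selectivity index is CC50/EC50.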

Coxsackievirus B5 [8] = assay: Antiviral activity against Coxsackievirus B5 Ohio-1 ATCC VR 29 infected in African green monkey Vero 76 cells assessed as reduction in viral replication at 1 uM measured at 4 to 12 hrs post infection by plaque assay; assay type: functional, organism-based
Method in brief: (§5)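 Time of addition. Confluent Vero-76 monolayers are infected with CV-B5 at m.o.i. 0.3. Compound at 1 μM is given at −2 to 0 h then removed, at 0 h then removed or kept, or at 2, 4, 6, 8 or 12 h post infection. After 3 days, monolayers are collected and titred by plaque assay, in two independent experiments each done in duplicate.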

Human orthopneumovirus = assay: Antiviral activity against Human respiratory syncytial virus A2 ATCC VR 1540 infected in African green monkey Vero 76 cells after 5 days by plaque reduction assay; assay type: functional, organism-based; conditions: ATCC VR 1540, Vero 76, 120 h; method in brief: as §4
Coxsackievirus B5 [9] = assay: Antiviral activity against Coxsackievirus B5 Ohio-1 ATCC VR 29 infected in African green monkey Vero 76 cells assessed as reduction in viral titre at 1 uM treated simultaneously with viral infection and subsequent compound washout after 2 hrs by plaque assay; assay type: functional, organism-based; method in brief: as §5
Vaccinia virus = assay: Antiviral activity against Vaccinia virus Lister ATCC VR 1549 infected in African green monkey Vero 76 cells after 3 days by plaque reduction assay; assay type: functional, organism-based; conditions: Orthopoxvirus vaccinia, ATCC VR 1549, Vero 76, 72 h
Coxsackievirus B5 [10] = assay: Antiviral activity against Coxsackievirus B5 Ohio-1 ATCC VR 29 infected in African green monkey Vero 76 cells assessed as reduction in viral infectivity at 4 to 20 uM after 1 hr by plaque assay; assay type: functional, organism-based
Method in brief: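 Virucidal test. A CV-B5 suspension (5×10^5 PFU/ml) is incubated with 4 or 20 μM compound, or without, for 1 h at 37 °C. Residual infectivity is then measured by plaque assay on Vero-76 cells.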

[11] = Cytotoxicity against African green monkey Vero 76 cells assessed as reduction in cell viability after 48 to 96 hrs by MTT assay; assay type: cell-based; conditions: chlorocebus sabaeus; method in brief: as §2
[12] = Selectivity index, ratio of CC50 for African green monkey Vero 76 cells to EC50 for Coxsackievirus B5 Ohio-1 ATCC VR-29; assay type: toxicity; conditions: read-out: Ratio CC50/EC50; method in brief: as §4
Coxsackievirus B5 [13] = assay: Antiviral activity against Coxsackievirus B5 Ohio-1 ATCC VR 29 infected in African green monkey Vero 76 cells assessed as reduction in viral yield after 72 hrs by plaque reduction assay; assay type: functional, organism-based
[14] = Cytotoxicity against human MT4 cells assessed as reduction in cell viability after 48 to 96 hrs by MTT assay; assay type: cell-based; method in brief: as §2
Coxsackievirus B5 [15] = assay: Antiviral activity against Coxsackievirus B5 Ohio-1 ATCC VR 29 infected in African green monkey Vero 76 cells assessed as reduction in viral replication at 1 uM measured up to 2 hrs post infection by plaque assay; assay type: functional, organism-based; method in brief: as §5
Coxsackievirus B5 [16] = assay: Antiviral activity against Coxsackievirus B5 Ohio-1 ATCC VR 29 infected in African green monkey Vero 76 cells after 3 days by plaque reduction assay; assay type: functional, organism-based; conditions: Enterovirus B, Ohio-1 ATCC VR 29, Vero 76, 72 h; method in brief: as §4
Coxsackievirus B5 [17] = assay: Antiviral activity against Coxsackievirus B5 Ohio-1 ATCC VR 29 infected in African green monkey Vero 76 cells assessed as reduction in viral titre at 1 uM treated simultaneously with viral infection by plaque assay; assay type: functional, organism-based; method in brief: as §5
Coxsackievirus B5 [18] = assay: Antiviral activity against Coxsackievirus B5 Ohio-1 ATCC VR 29 infected in African green monkey Vero 76 cells assessed as reduction in viral titre incubated for 60 mins at 4 degC measured after 24 hrs by plaque assay; assay type: functional, organism-based
Method in brief: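 Adsorption assay. Vero-76 cells are infected with CV-B5 (m.o.i. 0.1) with or without compound for 60 min at 4 °C. Unbound virus is removed, cells are washed twice with PBS and overlaid with MEM containing 1% methylcellulose. Plaques are counted after 24 h at 37 °C.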

Coxsackievirus B5 [19] = assay: Antiviral activity against Coxsackievirus B5 Ohio-1 ATCC VR 29 infected in African green monkey Vero 76 cells assessed as reduction in viral titre at 1 uM preincubated for 2 hrs followed by viral infection and subsequent compound washout at 2 hrs post infection by plaque assay; assay type: functional, organism-based; method in brief: as §5
[20] = system: Human immunodeficiency virus 1; assay: Antiviral activity against HIV1 3B infected in human MT4 cells assessed as inhibition of viral replication by MTT assay; assay type: functional, organism-based; conditions: Human immunodeficiency virus 1, 3B; method in brief: as §3
[21] = Selectivity index, ratio of CC50 for human MT4 cells to EC50 for HIV1 3B; assay type: toxicity; conditions: read-out: Ratio CC50/EC50; method in brief: as §3
[22] = Selectivity index, ratio of CC50 for MDBK cells to EC50 for BVDV NADL ATCC VR-534; assay type: toxicity; conditions: cattle, read-out: Ratio CC50/EC50; method in brief: as §2

| Compound | EC50 [1] [µM] | EC50 (Yellow fever virus) [µM] | CC50 [2] [µM] | CC50 [3] [µM] | EC50 [4] [µM] | EC50 [5] [µM] | EC50 [6] [µM] | EC50 [7] [µM] | EC50 (Human alphaherpesvirus 1) [µM] | EC50 (Human orthopneumovirus) [µM] | EC50 (Vaccinia virus) [µM] | CC50 [11] [µM] | selectivity ratio [12] | CC50 [14] [µM] | EC50 (Coxsackievirus B5 [16]) [µM] | further results |
| --- | --- | --- | --- | --- | --- | --- | --- | --- | --- | --- | --- | --- | --- | --- | --- | --- |
| C[C@@]1(O)[C@H](O)[C@@H](CO)O[C@H]1n1cnc2c(=O)[nH]c(N)nc21 [2'-B-METHYL-GUANOSINE] | 1.1 | 1.9 | > 100 | > 100 | 1.9 | – | – | – | – | – | – | – | – | – | – | – |
| CCOC(=O)c1ccc(SCc2ccc3nc(OC)c(OC)nc3c2)cc1 | > 100 | > 100 | > 100 | > 100 | > 100 | > 100 | > 100 | > 100 | > 100 | > 100 | > 100 | > 100 | > 1110 | > 100 | 0.09 | Activity (Coxsackievirus B5 [8]): inactive; Activity (Coxsackievirus B5 [9]): inactive; Activity (Coxsackievirus B5 [10]): inactive; Activity (Coxsackievirus B5 [13]): Dose-dependent effect; Activity (Coxsackievirus B5 [15]): Active; Activity (Coxsackievirus B5 [17]): Active; Activity (Coxsackievirus B5 [18]): inactive; Activity (Coxsackievirus B5 [19]): inactive |
| C=CCCCOc1cnc2cc(C)c(C)cc2n1 | – | – | – | – | – | – | – | – | – | – | – | – | – | – | – | IC50 [20]: 0.22 mg/L (≈ 0.908 µM) |
| COc1nc2ccc(CSc3ccc(Cl)c(Cl)c3)cc2nc1OC | > 100 | > 80 | > 100 | 80 | > 80 | > 75 | > 75 | > 48 | > 75 | > 75 | > 75 | 75 | – | 48 | > 75 | – |
| COc1nc2ccc(CSc3ccc4ccccc4c3)cc2nc1OC | > 100 | > 100 | > 100 | > 100 | > 100 | > 100 | > 100 | 36 | > 100 | > 100 | > 100 | > 100 | – | > 100 | > 100 | selectivity ratio [21]: 2.7 |
| Cc1cc(CCCOc2c(C)cc(-c3noc(C(F)(F)F)n3)cc2C)on1 [PLECONARIL] | – | – | – | – | – | – | – | – | – | – | – | > 100 | – | – | 0.005 | – |
| COc1nc2ccc(CSc3ccc(C(=O)O)cn3)cc2nc1OC | > 100 | > 100 | > 100 | > 100 | > 100 | > 90 | > 90 | > 100 | > 90 | > 90 | > 90 | 90 | 23 | > 100 | 3.8 | – |
| COc1nc2ccc(CSc3ccccn3)cc2nc1OC | > 100 | > 100 | > 100 | > 100 | > 100 | > 100 | > 100 | > 28 | > 100 | > 100 | > 100 | > 100 | – | 28 | > 100 | – |
| CCOC(=O)CC[C@H](NC(=O)c1ccc(SCc2ccc3nc(OC)c(OC)nc3c2)nc1)C(=O)OCC | 10 | > 85 | > 100 | 85 | > 85 | > 100 | > 100 | > 19 | > 100 | > 100 | > 100 | > 100 | > 1.7 | 19 | 56 | selectivity ratio [22]: > 10 |
| COc1nc2ccc(CSc3ccc(C(=O)O)cc3)cc2nc1OC | > 100 | > 65 | > 100 | 65 | > 65 | > 65 | > 65 | > 68 | > 65 | > 65 | > 65 | 65 | 1080 | 68 | 0.06 | – |
| CCOC(=O)c1ccc(SCc2ccc3nc(OC)c(OC)nc3c2)nc1 | > 100 | > 100 | > 100 | > 100 | > 100 | > 100 | > 100 | > 100 | > 100 | > 100 | > 100 | > 100 | > 333 | > 100 | 0.3 | – |
| CCOC(=O)CC[C@H](NC(=O)c1ccccc1SCc1ccc2nc(OC)c(OC)nc2c1)C(=O)OCC | > 100 | > 100 | > 100 | > 100 | > 100 | > 100 | > 100 | > 60 | > 100 | > 100 | > 100 | > 100 | – | 60 | > 100 | – |
